Bioassay records (PubChem BioAssay)
Only some compounds are listed: those with a hit (about 3.5% of all), similar ones and a draw of the others.
MrgX1 antagonist: antagonists of human MrgX1 receptor, primary screen, HEK293 cells, Fluo-4 calcium flux; Mas-related G-protein coupled receptor member X1 (Homo sapiens), Q96LB2; BAM8-22 antagonism; hits give low values; B-score at 10 µM; 310,000 compounds, 1.3% hits; AID 588676, 2011;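 active = calcium-response B-score plate-corrected more than 3 library SD below zero, starting fluorescence within 5 deviations, no agonist response on first addition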;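 also: peak minus trough fluorescence over baseline after final BAM8-22 challenge near maximal dose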
RGS4 inh: RGS4 inhibitors, primary screen, cell-based, HEK293 M3R inducible RGS4, calcium flux | AID 463165, 2010 | 310,000 compounds, 0.45% hits | B-score at 10 µM | Fluo-4 calcium flux; hits give high values; triggered by carbachol at its EC20;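 active = B-score, a plate-corrected calcium signal, over three deviations above library mean, with baseline fluorescence within five deviations of library mean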;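 also: RGS4 expression induced by doxycycline in cells with stable M3 receptor; B-score is computed from the integrated fluorescence ratio over baseline after carbachol; higher B-score means a larger calcium signal and so more RGS4 inhibition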
Target sequence (P49798 whole entry, looked up): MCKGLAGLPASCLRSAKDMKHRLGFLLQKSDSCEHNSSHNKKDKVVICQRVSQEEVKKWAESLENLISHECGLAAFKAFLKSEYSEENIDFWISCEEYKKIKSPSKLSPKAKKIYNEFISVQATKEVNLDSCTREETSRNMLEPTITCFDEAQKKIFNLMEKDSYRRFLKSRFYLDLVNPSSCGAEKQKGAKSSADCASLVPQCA
MrgX1 allo act: positive allosteric modulators of MrgX1, primary screen, HEK293 cells, Fluo-4 calcium flux. FDSS; hits give high values. B-score at 10 µM. 310,000 compounds, 0.63% hits. AID 588675, 2011;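 active = plate-corrected calcium response at least 3 library SD above typical, normal starting fluorescence, not activating the receptor alone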;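 also: compound read alongside a low EC10 to EC30 dose of BAM8-22 agonist; peak minus trough fluorescence over baseline measured at the second addition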
RGS4 act: RGS4 potentiators or activators, primary screen, cell-based, HEK293 M3R inducible RGS4, calcium flux | carbachol calcium flux Fluo4; hits give low values | B-score at 10 µM | 310,000 compounds, 0.92% hits | AID 463111, 2010;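 active = B-score of the integrated calcium signal more than 4 SD below the library mean, with starting fluorescence not abnormally high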;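 also: negative B-score means reduced calcium response which marks RGS4 activation or potentiation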
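Detection: kinetic calcium fluorescence imaging with Fluo4-AM dye, 2 µM / Material: HEK293 cells with stable M3R and inducible RGS4 / Schedule: recording 10 s baseline at 1 Hz, 100 s post-agonist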
MrgX1 ag: agonists of human MrgX1 receptor, primary screen, HEK293 cells, Fluo-4 calcium flux; Mas-related G-protein coupled receptor member X1 (Homo sapiens), Q96LB2; Fluo-4 calcium fluorescence, agonist mode; hits give high values; B-score at 10 µM; 310,000 compounds, 0.44% hits;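 active = calcium response B-score plate-corrected fluorescence ratio at least 3 library SD, with starting fluorescence B-score inside 5 SD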
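Test system: Stable human MrgX1 HEK293 cell line | Schedule: Overnight plating before 1 h dye loading | Read-out basis: Baseline-normalised fluorescence change ratio, B-scored | Detection: Kinetic calcium dye fluorescence, Fluo-4 NW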
Of the large screens only hits and unclear results are named; the others gave an inactive call.

COC(CNC(=O)[C@H](CSCc1ccccc1)N1Cc2ccccc2C1=O)OC	MrgX1 allo act 8.2
Cc1ccc(CNC(=O)C2CCC(=O)N(Cc3ccccc3F)C2)s1 (stereo not given)	none
COc1ccc(CCNC(=O)CCc2ccc(S(=O)(=O)NC(C)C)cc2)cc1	MrgX1 antagonist -5.73
O=C(Nc1ccccc1C(=O)O)c1cccc(NC(=O)c2ccccc2Cl)c1	RGS4 act -7.01
O=C(O)c1c2c(nc3ccccc13)/C(=C/c1ccc(OC(F)F)cc1)CCC2	none
Cc1ccc(CN2[C@@H](CC3CCCCC3)COCCS2(=O)=O)cc1	none
C=C(C)CSc1nc2sc3c(c2c(=O)n1-c1ccc(C)cc1)CCN(C)C3	RGS4 act -10 (no result: MrgX1 antagonist, MrgX1 allo act, MrgX1 ag)
CCn1nc(CC(=O)Nc2ccc(-n3cnnn3)c(OC)c2)c2ccccc2c1=O	MrgX1 antagonist -5.2
COc1cccc(-c2ccc(NC(=O)C3CCCN(Cc4cnc(C)n4C)C3)cc2)c1 (stereo not given)	RGS4 act -7.1
Nc1nc(SCc2ccc(F)cc2)ns1	none
Cc1ccc(C(=O)N/N=C\c2sccc2C)cn1	MrgX1 antagonist -7.8
CC(=O)NCCNC(=O)C1CCC(CNc2nc(=S)[nH]c3ccccc23)CC1 (stereo not given)	none
S=C(Nc1ccc(N2CCOCC2)cc1)Nc1ccc2nc(-c3ccco3)c(-c3ccco3)nc2c1	RGS4 act -7.04
CCOCCCNC(=O)c1ccc2c(=O)n(CCCOCC)c(=S)[nH]c2c1	MrgX1 allo act 13
CCC(c1nnnn1Cc1ccco1)N(Cc1ccccc1OC)Cc1cc2cc(C)ccc2[nH]c1=O (stereo not given)	none
CCCOc1cccc(C2C(C(=O)c3cccs3)=C(O)C(=O)N2CCN2CCOCC2)c1 (stereo not given)	none
COC(=O)c1cn(Cc2ccccn2)c(=O)c2ccccc12	none
Cc1ccc(S(=O)(=O)Nc2cccc(C(=O)NCC(c3ccccc3)N(C)C)c2)cc1F (stereo not given)	RGS4 act -7.5
CCNc1nc(SCc2ccccc2)nc(N2CCOCC2)n1	none (no result: RGS4 inh, RGS4 act)
C=CCNC(=O)c1ccc(C2SCC(=O)N2Cc2ccccc2)cc1 (stereo not given)	none
CCN(CC)S(=O)(=O)c1ccc(C(=O)Nn2cnnc2)cc1	none
CC1=NN(C(N)=S)C(=O)C1N=Nc1cccc(Cl)c1C (stereo not given)	MrgX1 allo act 8.6
CCOc1ccc(C(=O)NNC2CC(=O)N(CCc3ccccc3)C2=O)cc1OC (stereo not given)	MrgX1 antagonist -5.46
CCOP(=O)(OCC)C(NC(=O)Nc1ccc(C)c(Cl)c1)c1ccccc1 (stereo not given)	MrgX1 antagonist -7.84
CCN(CC)Cc1nc2c(c(=O)[nH]1)C(CC)(CC)Cc1ccccc1-2	none
CCN1C(=O)/C(=C\N2CCCCCC2)SC1=S	RGS4 act -8.3
Cc1c(/C=N/NC(=O)c2ccccc2O)c2ccccn2c1C(=O)c1ccc(F)cc1	MrgX1 antagonist -7.1
O=C(O)c1cccc(CN2C(=O)S/C(=C/c3ccccc3[N+](=O)[O-])C2=O)c1	MrgX1 allo act 10.9
Cc1n[nH]c(=O)c2c(NC(=O)CSc3nncs3)oc(C)c12	none
CCn1c(Cc2ccccc2)nnc1SCC(=O)Nc1ccc(C)cc1	none
O=C(Nc1ccccc1)N1CCCC(c2nc(-c3ccc(F)cc3)no2)C1 (stereo not given)	none
CCC(C)/C(C)=N/NC(=O)c1ccc(COc2ccc(Cl)c(C)c2)cc1 (stereo not given)	MrgX1 allo act 10 (no result: RGS4 inh, RGS4 act)
CC(=O)Nc1ccc(S(=O)(=O)NNC(=O)NC23CC4CC(CC(C4)C2)C3)cc1	none
